ChEMBL document CHEMBL4152188, “Design, synthesis and biological evaluation of C(4) substituted monobactams as antibacterial agents against multidrug-resistant Gram-negative bacteria” (Eur J Med Chem, 2018)
≈ marks a conversion by molar mass, not a printed value.

What was measured:
Type in all cases: functional
Escherichia coli [1] = assay: Antibacterial activity against extended-spectrum beta-lactamase producing Escherichia coli isolate 212648 after 18 hrs in presence of BPL by CLSI broth microdilution method; details: isolate 212648, 18 h
Procedure, shortened: (§1)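 CLSI broth microdilution against clinical isolates (ESBL E. coli, KPC-2 MDR K. pneumoniae, IMP-4 MDR P. aeruginosa; five per species). Iron limitation: Mueller-Hinton broth supplemented with 16 mg/liter 2,2'-bipyridyl to complex iron and induce iron uptake systems. Read-out: MIC.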

Klebsiella pneumoniae [2] = assay: Antibacterial activity against KPC-2 producing Klebsiella pneumoniae isolate 209735 after 18 hrs by CLSI broth microdilution method; details: isolate 209735, 18 h
Klebsiella pneumoniae [3] = assay: Selectivity index, ratio of MIC for against KPC-2 producing Klebsiella pneumoniae isolate 212232 to MIC for against KPC-2 producing Klebsiella pneumoniae isolate 212232 in presence of BPL
Pseudomonas aeruginosa [4] = assay: Antibacterial activity against IMP-4 producing Pseudomonas aeruginosa isolate 207272 after 18 hrs in presence of BPL by CLSI broth microdilution method; details: isolate 207272, 18 h; procedure, shortened: as §1
Klebsiella pneumoniae [5] = assay: Antibacterial activity against KPC-2 producing Klebsiella pneumoniae isolate 209632 after 18 hrs in presence of BPL by CLSI broth microdilution method; details: isolate 209632, 18 h; procedure, shortened: as §1
Pseudomonas aeruginosa [6] = assay: Selectivity index, ratio of MIC for against IMP-4 producing Pseudomonas aeruginosa isolate 209321 to MIC for against IMP-4 producing Pseudomonas aeruginosa isolate 209321 in presence of BPL
Pseudomonas aeruginosa [7] = assay: Antibacterial activity against IMP-4 producing Pseudomonas aeruginosa isolate 209471 after 18 hrs by CLSI broth microdilution method; details: isolate 209471, 18 h
Escherichia coli [8] = assay: Antibacterial activity against Escherichia coli isolate 210737 after 18 hrs by CLSI broth microdilution method; details: isolate 210737, 18 h
Escherichia coli [9] = assay: Selectivity index, ratio of MIC for against extended-spectrum beta-lactamase producing Escherichia coli isolate 209285 to MIC for extended-spectrum beta-lactamase producing Escherichia coli isolate 209285 in presence of BPL
Escherichia coli [10] = assay: Antibacterial activity against extended-spectrum beta-lactamase producing Escherichia coli isolate 106342 after 18 hrs in presence of BPL by CLSI broth microdilution method; details: isolate 106342, 18 h; procedure, shortened: as §1
Klebsiella pneumoniae [11] = assay: Antibacterial activity against KPC-2 producing Klebsiella pneumoniae isolate 209632 after 18 hrs by CLSI broth microdilution method; details: isolate 209632, 18 h
Pseudomonas aeruginosa [12] = assay: Antibacterial activity against IMP-4 producing Pseudomonas aeruginosa isolate 209471 after 18 hrs in presence of BPL by CLSI broth microdilution method; details: isolate 209471, 18 h; procedure, shortened: as §1
Klebsiella pneumoniae [13] = assay: Selectivity index, ratio of MIC for against KPC-2 producing Klebsiella pneumoniae isolate 212423 to MIC for against KPC-2 producing Klebsiella pneumoniae isolate 212423 in presence of BPL
Klebsiella pneumoniae [14] = assay: Antibacterial activity against KPC-2 producing Klebsiella pneumoniae isolate 212232 after 18 hrs in presence of BPL by CLSI broth microdilution method; details: isolate 212232, 18 h; procedure, shortened: as §1
Escherichia coli [15] = assay: Antibacterial activity against Escherichia coli isolate 210737 after 18 hrs in presence of BPL by CLSI broth microdilution method; details: isolate 210737, 18 h; procedure, shortened: as §1
Escherichia coli [16] = assay: Antibacterial activity against extended-spectrum beta-lactamase producing Escherichia coli isolate 208687 after 18 hrs by CLSI broth microdilution method; details: isolate 208687, 18 h
Klebsiella pneumoniae [17] = assay: Antibacterial activity against KPC-2 producing Klebsiella pneumoniae isolate 212232 after 18 hrs by CLSI broth microdilution method; details: isolate 212232, 18 h
Escherichia coli [18] = assay: Antibacterial activity against extended-spectrum beta-lactamase producing Escherichia coli isolate 208687 after 18 hrs in presence of BPL by CLSI broth microdilution method; details: isolate 208687, 18 h; procedure, shortened: as §1
Klebsiella pneumoniae [19] = assay: Antibacterial activity against KPC-2 producing Klebsiella pneumoniae isolate 212423 after 18 hrs in presence of BPL by CLSI broth microdilution method; details: isolate 212423, 18 h; procedure, shortened: as §1
Pseudomonas aeruginosa [20] = assay: Selectivity index, ratio of MIC for against IMP-4 producing Pseudomonas aeruginosa isolate 209471 to MIC for against IMP-4 producing Pseudomonas aeruginosa isolate 209471 in presence of BPL
Escherichia coli [21] = assay: Selectivity index, ratio of MIC for against Escherichia coli isolate 210737 to MIC for Escherichia coli isolate 210737 in presence of BPL
Escherichia coli [22] = assay: Antibacterial activity against extended-spectrum beta-lactamase producing Escherichia coli isolate 209285 after 18 hrs in presence of BPL by CLSI broth microdilution method; details: isolate 209285, 18 h; procedure, shortened: as §1
Pseudomonas aeruginosa [23] = assay: Antibacterial activity against IMP-4 producing Pseudomonas aeruginosa isolate 208247 after 18 hrs in presence of BPL by CLSI broth microdilution method; details: isolate 208247, 18 h; procedure, shortened: as §1
Pseudomonas aeruginosa [24] = assay: Selectivity index, ratio of MIC for against IMP-4 producing Pseudomonas aeruginosa isolate 207272 to MIC for against IMP-4 producing Pseudomonas aeruginosa isolate 207272 in presence of BPL
Escherichia coli [25] = assay: Selectivity index, ratio of MIC for against extended-spectrum beta-lactamase producing Escherichia coli isolate 208687 to MIC for extended-spectrum beta-lactamase producing Escherichia coli isolate 208687 in presence of BPL
Escherichia coli [26] = assay: Antibacterial activity against extended-spectrum beta-lactamase producing Escherichia coli isolate 212648 after 18 hrs by CLSI broth microdilution method; details: isolate 212648, 18 h
Klebsiella pneumoniae [27] = assay: Antibacterial activity against KPC-2 producing Klebsiella pneumoniae isolate 212229 after 18 hrs by CLSI broth microdilution method; details: isolate 212229, 18 h
Pseudomonas aeruginosa [28] = assay: Antibacterial activity against IMP-4 producing Pseudomonas aeruginosa isolate 208247 after 18 hrs by CLSI broth microdilution method; details: isolate 208247, 18 h
Pseudomonas aeruginosa [29] = assay: Antibacterial activity against IMP-4 producing Pseudomonas aeruginosa isolate 209321 after 18 hrs by CLSI broth microdilution method; details: isolate 209321, 18 h
Pseudomonas aeruginosa [30] = assay: Antibacterial activity against IMP-4 producing Pseudomonas aeruginosa isolate 212886 after 18 hrs by CLSI broth microdilution method; details: isolate 212886, 18 h
Pseudomonas aeruginosa [31] = assay: Antibacterial activity against IMP-4 producing Pseudomonas aeruginosa isolate 207272 after 18 hrs by CLSI broth microdilution method; details: isolate 207272, 18 h
Klebsiella pneumoniae [32] = assay: Selectivity index, ratio of MIC for against KPC-2 producing Klebsiella pneumoniae isolate 209632 to MIC for against KPC-2 producing Klebsiella pneumoniae isolate 209632 in presence of BPL
Escherichia coli [33] = assay: Selectivity index, ratio of MIC for against extended-spectrum beta-lactamase producing Escherichia coli isolate 106342 to MIC for extended-spectrum beta-lactamase producing Escherichia coli isolate 106342 in presence of BPL
Klebsiella pneumoniae [34] = assay: Selectivity index, ratio of MIC for against KPC-2 producing Klebsiella pneumoniae isolate 209735 to MIC for against KPC-2 producing Klebsiella pneumoniae isolate 209735 in presence of BPL
Pseudomonas aeruginosa [35] = assay: Antibacterial activity against IMP-4 producing Pseudomonas aeruginosa isolate 212886 after 18 hrs in presence of BPL by CLSI broth microdilution method; details: isolate 212886, 18 h; procedure, shortened: as §1
Escherichia coli [36] = assay: Antibacterial activity against extended-spectrum beta-lactamase producing Escherichia coli isolate 209285 after 18 hrs by CLSI broth microdilution method; details: isolate 209285, 18 h
Escherichia coli [37] = assay: Antibacterial activity against extended-spectrum beta-lactamase producing Escherichia coli isolate 106342 after 18 hrs by CLSI broth microdilution method; details: isolate 106342, 18 h
Pseudomonas aeruginosa [38] = assay: Antibacterial activity against IMP-4 producing Pseudomonas aeruginosa isolate 209321 after 18 hrs in presence of BPL by CLSI broth microdilution method; details: isolate 209321, 18 h; procedure, shortened: as §1
Pseudomonas aeruginosa [39] = assay: Selectivity index, ratio of MIC for against IMP-4 producing Pseudomonas aeruginosa isolate 212886 to MIC for against IMP-4 producing Pseudomonas aeruginosa isolate 212886 in presence of BPL
Klebsiella pneumoniae [40] = assay: Antibacterial activity against KPC-2 producing Klebsiella pneumoniae isolate 209735 after 18 hrs in presence of BPL by CLSI broth microdilution method; details: isolate 209735, 18 h; procedure, shortened: as §1
Klebsiella pneumoniae [41] = assay: Selectivity index, ratio of MIC for against KPC-2 producing Klebsiella pneumoniae isolate 212229 to MIC for against KPC-2 producing Klebsiella pneumoniae isolate 212229 in presence of BPL
Klebsiella pneumoniae [42] = assay: Antibacterial activity against KPC-2 producing Klebsiella pneumoniae isolate 212229 after 18 hrs in presence of BPL by CLSI broth microdilution method; details: isolate 212229, 18 h; procedure, shortened: as §1
Klebsiella pneumoniae [43] = assay: Antibacterial activity against KPC-2 producing Klebsiella pneumoniae isolate 212423 after 18 hrs by CLSI broth microdilution method; details: isolate 212423, 18 h
Escherichia coli [44] = assay: Selectivity index, ratio of MIC for against extended-spectrum beta-lactamase producing Escherichia coli isolate 212648 to MIC for extended-spectrum beta-lactamase producing Escherichia coli isolate 212648 in presence of BPL
Pseudomonas aeruginosa [45] = assay: Selectivity index, ratio of MIC for against IMP-4 producing Pseudomonas aeruginosa isolate 208247 to MIC for against IMP-4 producing Pseudomonas aeruginosa isolate 208247 in presence of BPL

MIC (Escherichia coli [1]): 16 µg/mL
MIC (Klebsiella pneumoniae [2]): > 64 µg/mL
MIC (Pseudomonas aeruginosa [4]): 64 µg/mL
MIC (Klebsiella pneumoniae [5]): > 64 µg/mL
MIC (Pseudomonas aeruginosa [7]): > 64 µg/mL
MIC (Escherichia coli [8]): 16 µg/mL (≈ 21.6 µM)
MIC (Escherichia coli [10]): 16 µg/mL
MIC (Klebsiella pneumoniae [11]): > 64 µg/mL
MIC (Pseudomonas aeruginosa [12]): > 64 µg/mL
MIC (Klebsiella pneumoniae [14]): 16 µg/mL
MIC (Escherichia coli [15]): 8 µg/mL
MIC (Escherichia coli [16]): 32 µg/mL (≈ 43.2 µM)
MIC (Klebsiella pneumoniae [17]): > 64 µg/mL
MIC (Escherichia coli [18]): 4 µg/mL
MIC (Klebsiella pneumoniae [19]): > 64 µg/mL
MIC (Escherichia coli [22]): 16 µg/mL
MIC (Pseudomonas aeruginosa [23]): 64 µg/mL
MIC (Escherichia coli [26]): 32 µg/mL (≈ 43.2 µM)
MIC (Klebsiella pneumoniae [27]): > 64 µg/mL
MIC (Pseudomonas aeruginosa [28]): 64 µg/mL (≈ 86.4 µM)
MIC (Pseudomonas aeruginosa [29]): 64 µg/mL (≈ 86.4 µM)
MIC (Pseudomonas aeruginosa [30]): > 64 µg/mL
MIC (Pseudomonas aeruginosa [31]): 64 µg/mL (≈ 86.4 µM)
MIC (Pseudomonas aeruginosa [35]): > 64 µg/mL
MIC (Escherichia coli [36]): 32 µg/mL (≈ 43.2 µM)
MIC (Escherichia coli [37]): 16 µg/mL (≈ 21.6 µM)
MIC (Pseudomonas aeruginosa [38]): 32 µg/mL
MIC (Klebsiella pneumoniae [40]): > 64 µg/mL
MIC (Klebsiella pneumoniae [42]): > 64 µg/mL
MIC (Klebsiella pneumoniae [43]): > 64 µg/mL
Structure (SMILES): CC(C)C(O/N=C(\C(=O)N[C@@H]1C(=O)N(S(=O)(=O)O)[C@@H]1COC(=O)CNC(=O)c1cc(=O)c(O)c[nH]1)c1csc(N)n1)c1cc(=O)c(O)cn1O (stereo not given in full)
Selectivity Index (Klebsiella pneumoniae [3]): >4
Selectivity Index (Pseudomonas aeruginosa [6]): 2
Selectivity Index (Escherichia coli [9]): 2
Selectivity Index (Klebsiella pneumoniae [13]): 4
Selectivity Index (Pseudomonas aeruginosa [20]): 1 - 2
Selectivity Index (Escherichia coli [21]): 2
Selectivity Index (Pseudomonas aeruginosa [24]): 1
Selectivity Index (Escherichia coli [25]): 8
Selectivity Index (Klebsiella pneumoniae [32]): 4
Selectivity Index (Escherichia coli [33]): 1
Selectivity Index (Klebsiella pneumoniae [34]): 4
Selectivity Index (Pseudomonas aeruginosa [39]): 1 - 2
Selectivity Index (Klebsiella pneumoniae [41]): 4
Selectivity Index (Escherichia coli [44]): 2
Selectivity Index (Pseudomonas aeruginosa [45]): 1
